ChEMBL document CHEMBL1142698, “Synthesis and biological evaluation of novel naphthocarbazoles as potential anticancer agents” (J Med Chem, 2005)
pIC50: −log10 of the molar value.

What was measured:
Type in all cases: functional, cell-based
L1210 = test: In vitro antiproliferative activity against murine leukemia L1210 cells; details: Mus musculus
Summary of the method: (§1)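 Cells from ATCC grown in RPMI 1640 with 10% fetal calf serum, 2 mM L-glutamine, penicillin/streptomycin and 10 mM HEPES (pH 7.4). Continuous exposure to graded concentrations for four doubling times. MTT added, then 4 h at 37 °C, formazan dissolved in DMSO and optical density read. IC50 is the concentration halving optical density versus untreated controls, from nine serial dilutions in duplicate.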

DU-145 [1] = test: In vitro antiproliferative activity against human prostate cancer DU145 cells; summary of the method: as §1
HT-29 = test: In vitro antiproliferative activity against human colon carcinoma HT-29 cells; summary of the method: as §1
DU-145 [2] = test: In vitro antiproliferative activity against human prostate cancer DU-145 cells; summary of the method: as §1

Row | Structure (SMILES) | pIC50 (L1210) | pIC50 (DU-145 [1]) | pIC50 (HT-29) | pIC50 (DU-145 [2])
1 | CN(C)CCOc1ccc2c(c1)[nH]c1c3cc4ccccc4cc3c3c(c21)C(=O)N(C)C3=O | 5.82 | 5.35 | – | –
2 | CN1C(=O)c2c(c3c4ccc(O[Si](C)(C)C(C)(C)C)cc4[nH]c3c3cc4ccccc4cc23)C1=O | 5.00 | 5.25 | – | –
3 | CN(C)CCn1c2ccccc2c2c3c(c4cc5ccccc5cc4c21)C(=O)N(C)C3=O | 5.62 | 5.33 | – | –
4 | COC1C(O)[C@@H](O)[C@H](n2c3c(Cl)cccc3c3c4c(c5c6cccc(Cl)c6[nH]c5c32)C(=O)NC4=O)O[C@@H]1CO (single isomer, unassigned) [REBECCAMYCIN] | 6.85 | – | – | –
5 | CN(C)CCN1C(=O)c2c(c3c4ccccc4[nH]c3c3cc4ccccc4cc23)C1=O | 6.68 | 6.54 | – | –
6 | O=C1c2c(c3c4ccc(O)cc4[nH]c3c3cc4ccccc4cc23)C(=O)N1C(CO)CO | 6.70 | 8.17 | 5.87 | –
7 | O=C1c2c(c3c4cc(O)ccc4[nH]c3c3cc4ccccc4cc23)C(=O)N1C(CO)CO | 5.92 | 5.67 | 5.54 | –
8 | O=C1c2c(c3c4cc(O)ccc4[nH]c3c3cc4ccccc4cc23)C(=O)N1CCNCCO | 6.54 | 6.20 | 5.42 | –
9 | CN1C(=O)c2c(c3c4cc(O)ccc4[nH]c3c3cc4ccccc4cc23)C1=O | 5.41 | 5.17 | – | –
10 | CN1C(=O)c2c(c3c4ccccc4n(CCN4CCOCC4)c3c3cc4ccccc4cc23)C1=O | 5.62 | – | – | –
11 | O=C1c2c(c3c4ccc(O)cc4[nH]c3c3cc4ccccc4cc23)C(=O)N1CCNCCO | 6.29 | 5.95 | 5.26 | –
12 | CN1C(=O)c2c(c3c4ccccc4[nH]c3c3cc4ccccc4cc23)C1=O | 5.54 | – | – | 5.96

Results, then the compound that gave them:

Row | pIC50 (L1210) | pIC50 (DU-145 [1]) | pIC50 (HT-29) | pIC50 (DU-145 [2]) | Structure (SMILES)
13 | 6.96 | 6.60 | – | – | CN(C)CCN1C(=O)c2c(c3c4ccc(O)cc4[nH]c3c3cc4ccccc4cc23)C1=O
14 | 7.44 | 6.97 | – | – | CN(C)CCN1C(=O)c2c(c3c4cc(O)ccc4[nH]c3c3cc4ccccc4cc23)C1=O
15 | 5.90 | 5.64 | 5.43 | – | CN1C(=O)c2c(c3c4ccccc4n(CC(O)CO)c3c3cc4ccccc4cc23)C1=O (centres undefined)
16 | 6.47 | 6.12 | 5.87 | – | CN(C)CCCN1C(=O)c2c(c3c4ccc(O)cc4[nH]c3c3cc4ccccc4cc23)C1=O
17 | 4.47 | 4.22 | 4.18 | – | C=CCn1c2ccccc2c2c3c(c4cc5ccccc5cc4c21)C(=O)N(C)C3=O
18 | 5.28 | 5.33 | – | – | CN1C(=O)c2c(c3c4ccc(O)cc4[nH]c3c3cc4ccccc4cc23)C1=O
19 | 6.89 | 6.54 | 6.08 | – | CN(C)CCCN1C(=O)c2c(c3c4cc(O)ccc4[nH]c3c3cc4ccccc4cc23)C1=O
